For 36 sequences, Tm and folding enthalpy results are on record in the array DNA melting data of Ke et al. (doi:10.1101/2024.01.08.574731).

A short description of data set [1]: melting temperature; fluorescence melt of hairpins on a sequencing array, two-state fit, raised by 9.35 °C to match UV melts. Conditions: sodium 0.088 M. An outline of the steps:
(§1)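 Cy3 signals were normalised both to pre-quench Cy3 and to control constructs. They came from library hairpins carrying annealed Cy3 and quencher oligos on a sequenced MiSeq flow cell, imaged in 50 mM Na-HEPES pH 8.0, 25 mM NaCl, in 2.5 °C steps up to 60 °C. Bootstrapped two-state fits gave melting temperature and folding enthalpy, and four replicates were combined by inverse variance. Fitted temperatures were then raised by 9.35 °C to match UV melts.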

A short description of data set [2]: folding enthalpy; higher = less favourable; fluorescence melt of hairpins on a sequencing array, two-state fit. Conditions: sodium 0.088 M. The procedure, abridged:
as §1

For GGAAGTGAAAACTTCC ((((((....)))))), the Tm in data set [1] came to 56.4 °C. In addition, the folding enthalpy in data set [2] is -37.3 kcal/mol.

In the case of GGAAGTGGAAACATTTCC ((((.((....)).)))), the Tm in data set [1] came out at 40.3 °C. Besides, the folding enthalpy in data set [2] is -27.9 kcal/mol.

GGAATAGGAAACTGTTCC ((((.((....)).)))): the Tm in data set [1] is 42.9 °C. Also, the folding enthalpy in data set [2] is -33 kcal/mol.

Turning to GGAATCGAAAGATATCC ((((((....))).))), the Tm in data set [1] turned out to be 29.1 °C. For the same sequence, the folding enthalpy in data set [2] is -13.4 kcal/mol.

As to GGAATCGAAAGATTCTCC ((((((....)))..))), the Tm in data set [1] was determined as 44.4 °C. For the same sequence, the folding enthalpy in data set [2] was -13.5 kcal/mol.

For GGAATCGGAAACAATTCC (((((.(....).))))), in data set [1], the Tm was 32.6 °C. The folding enthalpy in data set [2] was -27.8 kcal/mol.

In the case of GGAATCGGAAACGATTCC (((((((....))))))), the Tm in data set [1] came to 66.1 °C. The folding enthalpy in data set [2] was -43.2 kcal/mol.

For GGAATGAAAATTCC (((((....))))), the Tm in data set [1] came to 44.3 °C. The folding enthalpy in data set [2] is -22.3 kcal/mol.

For the sequence GGAATGTCGAAAGACTCC (((..(((....)))))), the Tm in data set [1] was found to be 32.6 °C. Besides, the folding enthalpy in data set [2] is -14.3 kcal/mol.

GGAATTCGAAAGAAATCC (((.(((....))).))): the Tm in data set [1] was 39.5 °C. Moreover, the folding enthalpy in data set [2] was -30.5 kcal/mol.

Regarding GGAATTCGAAAGAAGTCC (((.(((....))).))), in data set [1], the Tm came to 49.2 °C. Besides, the folding enthalpy in data set [2] is -37.5 kcal/mol.

In the case of GGACAAGAAATTGTCC ((((((....)))))), in data set [1], the Tm is 55.3 °C. Also, the folding enthalpy in data set [2] is -37.4 kcal/mol.

With GGACAAGGAAACTTGCCC ((.((((....)))).)), the Tm in data set [1] was found to be 43 °C. In addition, the folding enthalpy in data set [2] is -20.3 kcal/mol.

Consider GGACACCCGAAAGGGTCC (((..(((....)))))), for which, in data set [1], the Tm came out at 40.9 °C. Besides, the folding enthalpy in data set [2] was -11.5 kcal/mol.

As for GGACACCGAAAGGTTTCC (((.(((....))).))), the Tm in data set [1] worked out at 48.2 °C. For the same sequence, in data set [2], the folding enthalpy is -32.8 kcal/mol.

For GGACACGAAAGTGCTCC ((((((....))).))), in data set [1], the Tm was found to be 50.1 °C. Moreover, in data set [2], the folding enthalpy was -22.5 kcal/mol.

Consider GGACACGAAAGTGTCTCC ((((((....)))..))), for which the Tm in data set [1] is 53.8 °C. The folding enthalpy in data set [2] was -9.39 kcal/mol.

For GGACACGAAAGTGTTTCC ((((((....)))..))), the Tm in data set [1] was found to be 38 °C. In addition, the folding enthalpy in data set [2] is -11.5 kcal/mol.

On to GGACAGCGAAAGCTTTCC (((.(((....))).))), for which, in data set [1], the Tm stood at 48.3 °C. Besides, the folding enthalpy in data set [2] is -29.6 kcal/mol.

For the sequence GGACAGGGAAACCTATCC (((.(((....))).))), the Tm in data set [1] is 32.6 °C. For the same sequence, in data set [2], the folding enthalpy is -19.3 kcal/mol.

In the case of GGACATCGAAAGATATCC (((.(((....))).))), the Tm in data set [1] stood at 38 °C. The folding enthalpy in data set [2] was -29.8 kcal/mol.

For GGACATGGAAACACGTCC ((((.((....)).)))), in data set [1], the Tm stood at 42.7 °C. Further, in data set [2], the folding enthalpy is -30 kcal/mol.

Consider GGACATGGAAACATGTCC (((((((....))))))), for which the Tm in data set [1] stood at 64.7 °C. Besides, in data set [2], the folding enthalpy was -44.6 kcal/mol.

Take GGACATGGAAACGTGTCC (((((.(....).))))): in data set [1], the Tm worked out at 52.6 °C. Also, the folding enthalpy in data set [2] is -45.1 kcal/mol.

In the case of GGACCACGAAAGTGTCC (((.(((....)))))), in data set [1], the Tm came out at 56.1 °C. In addition, the folding enthalpy in data set [2] is -22 kcal/mol.

In the case of GGACCACGAAAGTGTTCC (((.(((....))).))), in data set [1], the Tm is 49.4 °C. Besides, the folding enthalpy in data set [2] is -24.8 kcal/mol.

On to GGACCAGGAAACTAGTCC ((((.((....)).)))), for which, in data set [1], the Tm came out at 36.4 °C. Moreover, the folding enthalpy in data set [2] is -26.9 kcal/mol.

As for GGACCCGAAAGGGCGTCC ((((((....)))..))), the Tm in data set [1] amounted to 49.1 °C. In addition, in data set [2], the folding enthalpy is -16.7 kcal/mol.

On to GGACCCGAAAGGGCTTCC ((((((....)))..))), for which the Tm in data set [1] was 40.6 °C. Moreover, the folding enthalpy in data set [2] is -17 kcal/mol.

On to GGACCCGAAAGGGGTTCC ((((((....)))..))), for which the Tm in data set [1] was 48.3 °C. The folding enthalpy in data set [2] was -15 kcal/mol.

As for GGACCCGAAAGGGTTCC ((((((....))).))), in data set [1], the Tm came to 59.7 °C. Further, in data set [2], the folding enthalpy is -16.8 kcal/mol.

Turning to GGACCCGGAAACAGGCCC ((.((.(....).)).)), the Tm in data set [1] was 29 °C. In data set [2], the folding enthalpy was -16.9 kcal/mol.

With GGACCGCGAAAGCGTTCC (((.(((....))).))), in data set [1], the Tm was found to be 53.1 °C. Besides, the folding enthalpy in data set [2] was -20.9 kcal/mol.

For GGACCGGGAAACCGATCC (((.(((....))).))), the Tm in data set [1] is 48 °C. For the same sequence, the folding enthalpy in data set [2] is -35.7 kcal/mol.

GGACGACGAAAGTCATCC (((.(((....))).))): the Tm in data set [1] turned out to be 48.8 °C. In addition, the folding enthalpy in data set [2] was -23.5 kcal/mol.

On to GGACGACGAAAGTCTCC (((.(((....)))))), for which the Tm in data set [1] was determined as 47 °C. Also, the folding enthalpy in data set [2] is -27.1 kcal/mol.
